Test results as given in ChEMBL document CHEMBL4196247, “Coumarinolignoids and Taraxerane Triterpenoids from Sapium discolor and Their Inhibitory Potential on Microglial Nitric Oxide Production” (J Nat Prod, 2018).

How the values were obtained:
BV-2 [1] = test: Cytotoxicity against mouse BV2 cells assessed as reduction in cell viability at 1 to 100 uM after 24 hrs by MTT assay; assay type: cell-based; conditions: bv-2, 24 h
How it was run: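 BV-2 viability was read by MTT at 1, 10, 30 and 100 μM in parallel with the NO-release test, to exclude NO drops caused by lost viability.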

BV-2 [2] = test: Antineuroinflammatory activity in mouse BV2 cells assessed as inhibition of LPS-induced nitric oxide production measured after 24 hrs by Griess assay; assay type: functional, cell-based; conditions: BV-2, 24 h
How it was run: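 BV-2 microglia; minocycline served as the positive control, and IC50 values were reported.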

Row | Compound | Activity (BV-2 [1]) | IC50 (BV-2 [2])
1 | COc1cc(/C=C/C(=O)O[C@H]2CC(=O)[C@]3(C)[C@H]4CC[C@]5(C)C(=CC[C@@]6(C(=O)O)CCC(C)(C)C[C@H]65)[C@]4(C)CC[C@H]3C2(C)C)ccc1O | Non-Toxic | 15.3 µM
2 | CC1(COC(=O)/C=C/c2ccc(O)cc2)CC[C@]2(C(=O)O)CC=C3[C@]4(C)CC[C@H]5C(C)(C)C(=O)C=C[C@]5(C)[C@H]4CC[C@@]3(C)[C@@H]2C1 (stereo not given in full) | Non-Toxic | 2.7 µM
3 | CC1(C)CC[C@]2(C(=O)O)CC=C3[C@]4(C)CC[C@H]5C(C)(C)[C@@H](O)CC(=O)[C@]5(C)[C@H]4CC[C@@]3(C)[C@@H]2C1 | Non-Toxic | > 50 µM
4 | CC(=O)O[C@H]1C[C@H](O)[C@]2(C)[C@H]3CC[C@]4(C)C(=CC[C@@]5(C(=O)O)CCC(C)(C)C[C@H]54)[C@]3(C)CC[C@H]2C1(C)C | Non-Toxic | > 50 µM
5 | O=c1ccc2cc3c(cc2o1)O[C@H](c1ccc(O)c(O)c1)[C@@H](CO)O3 | Non-Toxic | 13.8 µM
6 | CC1(C)CC[C@]2(C(=O)O)CC=C3[C@]4(C)CC[C@H]5C(C)(C)[C@@H](OC(=O)/C=C/c6ccc(O)cc6)CC(=O)[C@]5(C)[C@H]4CC[C@@]3(C)[C@@H]2C1 | Non-Toxic | 14 µM
7 | CC1(C)CC[C@]2(C(=O)O)CC=C3[C@]4(C)CC[C@H]5C(C)(C)C(=O)CC[C@]5(C)[C@H]4CC[C@@]3(C)[C@@H]2C1 | Non-Toxic | > 50 µM
8 | O=c1ccc2cc3c(cc2o1)O[C@H](CO)[C@@H](c1ccc(O)c(O)c1)O3 | Non-Toxic | 5.8 µM
9 | O=c1ccc2cc3c(cc2o1)O[C@@H](c1ccc(O)c(O)c1)[C@H](CO)O3 | Non-Toxic | 7.2 µM
10 | CC1(C)CC[C@]2(C(=O)O)CC=C3[C@]4(C)CC[C@H]5C(C)(C)[C@@H](OC(=O)/C=C/c6ccc(O)cc6)C[C@H](O)[C@]5(C)[C@H]4CC[C@@]3(C)[C@@H]2C1 | Non-Toxic | 46.5 µM
11 | COc1c2c(cc3ccc(=O)oc13)O[C@@H](c1ccc(O)c(O)c1)[C@H](CO)O2 | Non-Toxic | 4.2 µM
12 | O=c1ccc2cc3c(cc2o1)O[C@@H](CO)[C@H](c1ccc(O)c(O)c1)O3 | Non-Toxic | > 50 µM
13 | COc1c2c(cc3ccc(=O)oc13)O[C@H](c1ccc(O)c(O)c1)[C@@H](CO)O2 | Non-Toxic | 11.8 µM
14 | CC1(COC(=O)/C=C\c2ccc(O)cc2)CC[C@]2(C(=O)O)CC=C3[C@]4(C)CC[C@H]5C(C)(C)C(=O)C=C[C@]5(C)[C@H]4CC[C@@]3(C)[C@@H]2C1 (stereo not given in full) | Non-Toxic | 1.7 µM
15 | CC(=O)O[C@H]1CC(=O)[C@]2(C)[C@H]3CC[C@]4(C)C(=CC[C@@]5(C(=O)O)CCC(C)(C)C[C@H]54)[C@]3(C)CC[C@H]2C1(C)C | Non-Toxic | > 50 µM
16 | CC(=O)O[C@H]1CC[C@]2(C)[C@H]3CC[C@]4(C)C(=CC[C@@]5(C(=O)O)CCC(C)(C)C[C@H]54)[C@]3(C)CC[C@H]2C1(C)C [ACETYL ALEURITOLIC ACID] | Non-Toxic | > 50 µM
17 | CC1(C)CC[C@]2(C(=O)O)CC=C3[C@]4(C)CC[C@H]5C(C)(C)[C@@H](O)CC[C@]5(C)[C@H]4CC[C@@]3(C)[C@@H]2C1 [ALEURITOLIC ACID] | Non-Toxic | > 50 µM
18 | CN(C)c1ccc(O)c2c1C[C@H]1C[C@H]3[C@H](N(C)C)C(O)=C(C(N)=O)C(=O)[C@@]3(O)C(O)=C1C2=O [MINOCYCLINE] |  | 4.9 µM
